In ChEMBL document CHEMBL1123333, “Synthesis and antiviral activity of certain nucleoside 5'-phosphonoformate derivatives” (1986):

Assays:
[1] = tested on: Vero; test: Maximum tolerated concentration (MTC), the lowest concentration that produced microscopically evident toxicity to confluent vero cells; type: functional, Chlorocebus sabaeus
Method in brief: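 Uninfected confluent Vero monolayers in DMEM with 10% newborn bovine serum, single well per concentration, exposed to compound at final 5.0–5000 μM (0.5-log steps) for 72 h at 37 °C, 5% CO2. Cytotoxicity was any microscopic change in morphology or monolayer density from lysis, rounding or detachment. MTC = lowest concentration showing such change.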

[2] = tested on: Vero; test: Compound was tested for antiviral activity against Herpes simplex virus type 1 (HF); type: functional; details: Chlorocebus sabaeus, read-out: ED50 (the source's name)
[3] = tested on: Vero; test: Compound was tested for antiviral activity against Herpes simplex virus type 1(KOS); type: functional; details: Chlorocebus sabaeus, read-out: ED50 (the source's name)
[4] = tested on: Vero; test: Compound was tested for antiviral activity against Herpes simplex virus type 2 (MS); type: functional; details: Chlorocebus sabaeus, read-out: ED50 (the source's name)
[5] = tested on: Vero; test: Compound was tested for antiviral activity against Herpes simplex virus type 2 of strain 333; type: functional; details: Chlorocebus sabaeus, read-out: ED50 (the source's name)
[6] = tested on: Vero; test: Compound was tested for antiviral activity against measles virus; type: functional; details: Chlorocebus sabaeus, read-out: ED50 (the source's name)
[7] = tested on: Vero; test: Virus rating against Herpes simplex virus type 2 of strain 333; type: functional, Chlorocebus sabaeus
Method in brief: (§1)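 Virus-infected confluent Vero cells treated with compound in seven 0.5-log steps (final 5.0–5000 μM) after 30-min adsorption at 37 °C, duplicate wells per concentration. CPE scored microscopically 0 (normal) to 4 (complete destruction) after 72 h at 37 °C, 5% CO2.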

[8] = tested on: Vero; test: Virus rating against Herpes simplex virus type 2 of strain MS; type: functional, Chlorocebus sabaeus; method in brief: as §1
[9] = tested on: Vero; test: Virus rating against Herpes simplex virus type 1 of strain KOS; type: functional, Chlorocebus sabaeus; method in brief: as §1
[10] = tested on: Vero; test: Virus rating against Herpes simplex virus type 1 of strainHF; type: functional, Chlorocebus sabaeus; method in brief: as §1
[11] = tested on: Vero; test: Virus rating against measles virus; type: functional, Chlorocebus sabaeus; method in brief: as §1
[12] = tested on: Vero; test: Virus rating against vaccinia; type: functional, Chlorocebus sabaeus; method in brief: as §1
[13] = tested on: Vero; test: Compound was tested for antiviral activity against vaccinia; type: functional; details: Chlorocebus sabaeus, read-out: ED50 (the source's name)
[14] = tested on: Vero; test: Virus rating against para 3; type: functional, Chlorocebus sabaeus; method in brief: as §1
[15] = tested on: Vero; test: Compound was tested for antiviral activity against para 3; type: functional; details: Chlorocebus sabaeus, read-out: ED50 (the source's name)
[16] = tested on: Vero; test: Virus rating against Herpes simplex virus type 1 of strain HF; type: functional, Chlorocebus sabaeus; method in brief: as §1

SMILES	MTC [1] [µM]	EC50 [2] [µM]	EC50 [3] [µM]	EC50 [4] [µM]	EC50 [5] [µM]	EC50 [6] [µM]	VR [7]	VR [8]	VR [9]	VR [10]	VR [11]	VR [12]	EC50 [13] [µM]	VR [14]	EC50 [15] [µM]	VR [16]
Nc1ncnc2c1ncn2[C@H]1C[C@H](O)[C@@H](COP(=O)(O)C(=O)O)O1	>5000	730	1800	40	54	900	1.77	1.85	0.65	1.08	0.7	0	> 5000	–	–	–
Nc1nc(O)c2ncn([C@H]3C[C@H](O)[C@@H](COP(=O)(O)C(=O)O)O3)c2n1	5000	> 5000	> 5000	350	230	> 5000	1.26	1.18	0.1	0.22	0.1	0	> 5000	0.25	–	–
Nc1nc(O)c2ncn(C3O[C@H](COP(=O)(O)C(=O)O)[C@@H](O)[C@H]3O)c2n1 (stereo partly specified)	>5000	> 5000	> 5000	> 5000	> 5000	330	0.22	0.18	0	0.2	0.62	0	> 5000	0.1	> 5000	–
CCOC(=O)P(=O)(O)OC[C@H]1OC(n2cnc3c(N)ncnc32)[C@H](O)[C@@H]1O (stereo partly specified)	>5000	> 5000	> 5000	820	1000	> 5000	0.72	1.12	0	0.3	–	0.23	> 5000	0	> 5000	–
Nc1ncnc2c1ncn2C1O[C@H](COP(=O)(O)C(=O)O)[C@@H](O)[C@H]1O (stereo partly specified)	>5000	> 5000	> 5000	360	1600	3000	0.7	1.15	0	0.18	0.38	0.65	740	0	> 5000	–
CCOC(=O)P(=O)(O)OC[C@H]1OC(n2cnc3c(O)nc(N)nc32)[C@H](O)[C@@H]1O (stereo partly specified)	>5000	> 5000	> 5000	820	600	500	1.02	0.9	0	–	0.68	0	> 5000	0.1	> 5000	0.22
O=C([O-])P(=O)([O-])[O-].[Na+].[Na+].[Na+] [FOSCARNET SODIUM]	>5000	230	170	89	20	> 5000	2.08	1.74	1.37	1.3	0	0.1	> 5000	0.4	5000	–
NC(=O)P(=O)(O)OC[C@H]1OC(n2cnc3c(N)ncnc32)[C@H](O)[C@@H]1O (stereo partly specified)	>5000	> 5000	> 5000	830	440	2800	1.24	1	0	0.28	0.45	0	> 5000	0.1	> 5000	–
NC(=O)P(=O)(O)OC[C@H]1OC(n2cnc3c(O)nc(N)nc32)[C@H](O)[C@@H]1O (stereo partly specified)	>5000	> 5000	> 5000	970	300	900	1.16	0.91	0	0	0.7	0	> 5000	0.1	> 5000	–
